Drawing on ChEMBL document CHEMBL4513216, “Probing the Open Global Health Chemical Diversity Library for Multistage-Active Starting Points for Next-Generation Antimalarials” (ACS Infect Dis, 2020), this text covers cytotoxicity for 40 compounds.

Molecules are shown by their SMILES.

The data set in a line: Toxicity liver stage against HepG2, at 10uM. Format: cell-based. More on the design: test concentration 10 uM, cell line HepG2-A16-CD81EGFP. The settings on record: human, HepG2-A16-CD81EGFP cells; read-out: INHIBITION
The procedure, abridged: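 Uninfected HepG2-A16-CD81EGFP cells, 3 × 10^3 per well, 1536-well, plated on prespotted compound at 10 μM final, parasite-free screening media added to match infected plates; puromycin 10 μM positive, DMSO 0.5% negative; run in parallel with 48 h PbLuc assay at 37 °C, 5% CO2; viability by CellTiter-Glo luminescence, normalized to controls.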
With `CCS(=O)(=O)c1ccc2oc([C@H]3CCN(Cc4cccnc4)C3)nc2c1`, the cytotoxicity at 10 µM was 19.7%.
Consider `O=C1N(C2CCCCC2)C[C@H]2CN(C3CCC3)CCN12`, for which the cytotoxicity at 10 µM worked out at 6.44%.
Take `COC(=O)[C@@H]1Cc2ncn(C)c2CN1S(=O)(=O)c1cccs1`: the cytotoxicity at 10 µM was -6.25%.
With `O=C(NCCC1=CCCCC1)c1[nH]nc2c1CCCC2`, the cytotoxicity at 10 µM is -80.4%.
Regarding `CCCN1CCc2nc(SCc3ccc(F)cc3)[nH]c(=O)c2C1`, the cytotoxicity at 10 µM is -3.37%.
Regarding `CC(C)N1C[C@@H](CO)[C@H](c2ccccc2)S1(=O)=O`, the cytotoxicity at 10 µM is -1.94%.
`CN(C)C(=O)NC1COC2(CCN(C(=O)c3ccc(Cl)cc3)CC2)C1` (stereo not given): the cytotoxicity at 10 µM stood at 0.994%.
Regarding `COCCN1CCC2(CCCN(C(=O)c3ccoc3C)C2)C1=O` (stereo not given), the cytotoxicity at 10 µM came out at 0.369%.
Consider `Cc1cc(C(=O)N2CCCC(c3nc(C)no3)C2)on1` (stereo not given), for which the cytotoxicity at 10 µM is 6.93%.
Turning to `CN1CCCC1c1ccnc2nccn12` (stereo not given), the cytotoxicity at 10 µM came out at 6.84%.
In the case of `CSc1nnc(C2CCN(C(=O)N3CCCC3)CC2)n1C(C)C`, the cytotoxicity at 10 µM amounted to 8.54%.
For `CO[C@H]1CN(Cc2nc3ccccc3n2C)CC[C@@]12CCCO2`, the cytotoxicity at 10 µM is 2.5%.
Consider `Cc1ccc(NC(=O)N(C)C)c(C(=O)OCC(=O)NC2CCCC2)c1`, for which the cytotoxicity at 10 µM was -8.03%.
On to `COc1ccc(-c2cnc(CN(CC(N)=O)C3CCCC3)o2)cc1`, for which the cytotoxicity at 10 µM was -7.95%.
Take `Cc1nc2n(n1)CC(NCCc1cccs1)CC2` (stereo not given): the cytotoxicity at 10 µM was -9.77%.
On to `CC(NC(=O)COc1ccccc1C(=O)O)c1ccc(F)cc1` (stereo not given), for which the cytotoxicity at 10 µM is -1.11%.
As to `Cc1ccc(C(=O)Nc2cccc3c2C(=O)NC3)c(C)n1`, the cytotoxicity at 10 µM was 0.102%.
`Cc1nc(CNCC(C)c2nc3ccccc3o2)cs1` (stereo not given): the cytotoxicity at 10 µM is 14.5%.
Consider `Cc1oc(CN(C)C(=O)c2ccc(C(F)(F)F)cc2)cc1C(=O)O`, for which the cytotoxicity at 10 µM is 9.08%.
Consider `Cc1noc(C)c1Cc1nc(N(C)C)no1`, for which the cytotoxicity at 10 µM was found to be 9.21%.
Regarding `CCC(Nc1nnnn1-c1ccccc1)C(=O)Nc1nc(C)cs1` (stereo not given), the cytotoxicity at 10 µM is -23%.
For the compound `CCC(Nc1nnnn1-c1ccccc1)C(=O)NCc1ccsc1` (stereo not given), the cytotoxicity at 10 µM was -3.56%.
As for `CNC(=O)c1ccccc1NCc1ncnn1C`, the cytotoxicity at 10 µM was -0.393%.
As to `O=S(=O)(CCC1CCCO1)NCc1ncc(-c2ccccc2)o1` (stereo not given), the cytotoxicity at 10 µM was 3.7%.
With `CN1CC(C(=O)NCCc2ccc3c(c2)OCO3)CC1=O` (stereo not given), the cytotoxicity at 10 µM stood at 2.55%.
Turning to `C[C@@H]1CN(Cc2cccnc2)C[C@]1(C)O`, the cytotoxicity at 10 µM was -6.1%.
Then `CCn1nc(C)c(C(=O)N2C[C@@H](CN(C)CCOC)[C@@H](CO)C2)c1C`, with 1.35%.
Regarding `Cc1cc(OCC(O)c2nc3c([nH]2)CC(C)(C)CNC3=O)ccc1Cl` (stereo not given), the cytotoxicity at 10 µM is -1.57%.
Consider `CC(=O)NCc1nc(Cc2cccc(Cl)c2)nn1C1CCN(C)CC1`, for which the cytotoxicity at 10 µM is -1.12%.
For `CN(Cc1ccno1)c1nc(C2CCCC2)nc2c1cnn2C`, the cytotoxicity at 10 µM amounted to 7.27%.
In the case of `NC1(C(=O)NCCC2CN(Cc3ccco3)CCO2)CCCC1` (stereo not given), the cytotoxicity at 10 µM is -1.03%.
For the compound `CN(C)C(=O)C1CCCN1C(=O)c1ccc(Cn2ccnc2)o1` (stereo not given), the cytotoxicity at 10 µM was -0.304%.
For `CC(C)(C)n1ccc(C(=O)N2CCCC(c3ncc[nH]3)C2)c1` (stereo not given), the cytotoxicity at 10 µM came to 2.96%.
Turning to `CC(=O)N1CCN(C(=O)CCOc2ccc(C(C)C)cc2)CC1`, the cytotoxicity at 10 µM was -6.51%.
Consider `CCc1nc(C2CCCN(C(=O)CCn3ccccc3=O)C2)no1` (stereo not given), for which the cytotoxicity at 10 µM is -12.3%.
Then `CCc1nccn1C1CCCN(C(=O)c2csc(NC(C)=O)n2)C1` (stereo not given), with -13%; and `COc1ccc(CNC2CCC3(CCC(=O)N3)CC2)cc1` (stereo not given), with 3.59%; and `CN(C)c1ncnc2c1CCN(CC1CCOC1)CC2` (stereo not given), with 0.745%.
Then `Cc1cccnc1N1CC2(CCN(Cc3cnn(C)c3)C2)C1`, with -5.99%; and `c1ccc(CN2CCc3ncnc(-c4ccsc4)c3CC2)nc1`, with 3.91%.
